Each block holds one compound with its values, some of them ahead of it.
Key:
full length SHP1 = full length SHP1 (Homo sapiens, UniProt P29350); assay: In vitro phosphatase activity assay, phospho-peptide substrate, Malachite Green; format: biochemical; conditions: data not shown
full length SHP2 = target: T1, full length SHP2 (Homo sapiens, UniProt Q06124); assay: In vitro phosphatase activity assay, phospho-peptide substrate, Malachite Green; format: biochemical; conditions: for inhibition of SHP2 phosphatase activity (qualitative): phospho-peptide substrate
T1 sequence (Q06124 1-593): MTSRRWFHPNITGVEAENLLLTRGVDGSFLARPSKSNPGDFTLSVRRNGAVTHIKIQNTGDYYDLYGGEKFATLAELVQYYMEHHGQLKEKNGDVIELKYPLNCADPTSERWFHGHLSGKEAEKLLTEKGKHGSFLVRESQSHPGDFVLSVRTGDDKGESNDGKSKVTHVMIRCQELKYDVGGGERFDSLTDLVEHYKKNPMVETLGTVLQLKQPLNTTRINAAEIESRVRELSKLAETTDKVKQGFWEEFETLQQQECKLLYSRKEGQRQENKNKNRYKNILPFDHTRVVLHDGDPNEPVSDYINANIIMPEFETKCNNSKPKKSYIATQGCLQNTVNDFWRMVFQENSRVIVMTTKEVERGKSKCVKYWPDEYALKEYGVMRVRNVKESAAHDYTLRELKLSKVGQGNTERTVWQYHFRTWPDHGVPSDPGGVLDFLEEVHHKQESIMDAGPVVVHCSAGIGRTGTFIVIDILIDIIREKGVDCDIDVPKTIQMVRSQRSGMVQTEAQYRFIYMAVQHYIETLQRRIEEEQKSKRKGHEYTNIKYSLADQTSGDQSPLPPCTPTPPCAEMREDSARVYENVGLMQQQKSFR
Outline: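 Purified full-length SHP2 (0.1 μg) was preincubated with test compound for 30 min at room temperature in 25 mM Tris-HCl pH 7.4, 50 mM NaCl, 5 mM DTT, 2.5 mM EDTA. Phospho-peptide (also an N-SH2 activator) was added to 50 µM final and incubated 30 °C, 30 min. Freed phosphate was read by Malachite Green at OD620. Lineweaver-Burk used 0, 10, 20 μM; mean ± SD, three experiments.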

His-tagged SHP2 = target: T2, His-tagged SHP2 (Homo sapiens, UniProt Q06124); assay: Thermal shift assay; format: binding; conditions: 5, 10, 60 µM
T2 sequence (Q06124 1-593): T1 sequence (Q06124 1-593)
Outline: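 His-tagged SHP2 (1 µg) in 50 mM Tris-HCl pH 8.0, 500 mM NaCl, 50 mM imidazole was mixed with 5x Sypro Orange stock, 20 µl reaction. Test compound in DMSO was added to 5, 10 or 60 µM final; 1% DMSO served as control. Samples were heated 22–95 °C in 1 °C steps every 50 sec, and Tm was taken from melting curves. Mean ± SD of three independent experiments.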

H661 cells (PTPN11 N58S) = assay: Lung cancer cell proliferation; format: cell-based, human; conditions: 48 hours, dose-dependent; more sensitive than H596
Outline: (§1)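 Human lung cancer H661 (PTPN11 N58S/+) and H596 (WT PTPN11) cells were exposed to graded test compound for 48 hours, with DMSO controls. Cell number was measured by One Solution Cell Proliferation Assay kit. Three experiments; mean ± SD of triplicates from one representative experiment.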

[1] = tested on: myeloid progenitors from PTPN11 E76K/+ mice; assay: Colony-forming unit assay, mouse bone marrow cells; format: cell-based; conditions: GM-CSF 1.0 ng/mL, 7 days, vs WT control cells
Outline: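 Bone marrow from Ptpn11E76K/+/Mx1-Cre+ and Ptpn11+/+/Mx1-Cre+ mice was plated at 2×10^4 cells/mL in 0.9% methylcellulose IMDM (30% FBS, glutamine, β-mercaptoethanol, GM-CSF 1.0 ng/mL) with graded test compound or DMSO. Cultures ran 7 days at 37 °C in 5% CO2. Myeloid colonies (CFU-GM, CFU-M) were counted and normalized to WT DMSO colonies. Mean ± SD of three independent experiments.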

Ba/F3 cells [2] = assay: IL-3 dependent cell proliferation; format: cell-based, murine; conditions: IL-3 1.0 ng/mL, 48 hours
Outline: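 Cell numbers were read 48 hours after treatment with the One Solution Cell Proliferation Assay kit. Three experiments; mean ± SD of triplicates from one representative experiment.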

[3] = target: T3, full length WT SHP2 GST-fusion protein (Homo sapiens, UniProt Q06124); assay: Fluorescence titration; format: binding; conditions: SHP2 3.0 µM, dose-dependent
T3 sequence (Q06124 1-593): T1 sequence (Q06124 1-593)
Outline: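 GST-fusion full-length WT SHP2 was held at 3.0 μM in 20 mM Tris-HCl, pH 7.5, and titrated with rising test compound. Excitation was 295 nm and emission was read 360–500 nm. Inhibitor-alone fluorescence was subtracted. Relative intensity was plotted against log molar concentration. Three independent experiments; mean ± SD of triplicates from one representative run.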

[4] = tested on: SHP2 (full length WT, E76K, PTP domain); assay: Phosphatase assay with pNPP as the substrate; format: biochemical; conditions: 1 at 10 μM; any form of SHP2 protein
Outline: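 SHP2 enzyme (0.1 μg; full-length WT, E76K or PTP domain) was incubated with test compound for 15 min at 37 °C in 25 mM Tris-HCl pH 7.4, 50 mM NaCl, 5 mM DTT, 2.5 mM EDTA. pNPP was added to 0.9 mg/ml final and incubated a further 15 min at 37 °C. Read-out was OD405. Three independent experiments.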

Ba/F3 cells [5] = assay: IL-3-induced signaling, immunoblotting of p-Erk, p-Akt, p-Jak2, p-Stat5; format: cell-based, murine; conditions: 4 hours pretreatment, IL-3 2.0 ng/mL, dose-dependent
Outline: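 Ba/F3 cells were starved overnight in serum- and cytokine-free RPMI1640, given test compound for 4 h, then stimulated with IL-3 2 ng/mL. Stimulation was 10 min for the dose series, or a time course at 20 µM. Cells were lysed in RIPA with NaF, Na3VO4 and protease inhibitors. 50 μg protein per lane went through SDS-PAGE and phospho-antibody immunoblotting with ECL. Blots were reprobed for total proteins. Three independent experiments.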

H596 cells (WT PTPN11) = assay: Lung cancer cell proliferation; format: cell-based, human; conditions: 48 hours, dose-dependent
Outline: as §1

[6] = tested on: myeloid blasts from JMML patients with the PTPN11 E76K/+ mutation; assay: Colony-forming unit assay, JMML patient cells; format: cell-based, human; conditions: GM-CSF 1.0 ng/mL, 14 days
[7] = tested on: mouse embryonic fibroblasts (WT, PTPN11 knockout, PTPN11 E76K/+); assay: MEF proliferation; format: cell-based; conditions: 6 μM
Outline: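 Ptpn11 fl/fl and +/+ MEFs were infected with adeno-Cre, then treated with test compound at 6 μM or DMSO. Growth was measured at 24, 48 and 72 h with the One Solution Cell Proliferation kit, and SHP2 loss was confirmed by immunoblot. Ptpn11 E76K/+ and +/+ MEFs at 6 μM were counted with the same kit. Three experiments; mean ± SD of triplicates from one representative.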

H661 cells = assay: Cell cycle analysis, propidium iodide staining and FACS; format: cell-based, human; conditions: 10 and 20 μM, 24 hours
Outline: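 H661 cells (PTPN11 N58S/+) were treated with test compound at 0, 10 or 20 μM, stained with propidium iodide and analysed by FACS. Profiles are representative of three independent experiments.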

cells = assay: Acute toxicity in cells; format: cell-based

full length SHP1, sequence (P29350 whole entry): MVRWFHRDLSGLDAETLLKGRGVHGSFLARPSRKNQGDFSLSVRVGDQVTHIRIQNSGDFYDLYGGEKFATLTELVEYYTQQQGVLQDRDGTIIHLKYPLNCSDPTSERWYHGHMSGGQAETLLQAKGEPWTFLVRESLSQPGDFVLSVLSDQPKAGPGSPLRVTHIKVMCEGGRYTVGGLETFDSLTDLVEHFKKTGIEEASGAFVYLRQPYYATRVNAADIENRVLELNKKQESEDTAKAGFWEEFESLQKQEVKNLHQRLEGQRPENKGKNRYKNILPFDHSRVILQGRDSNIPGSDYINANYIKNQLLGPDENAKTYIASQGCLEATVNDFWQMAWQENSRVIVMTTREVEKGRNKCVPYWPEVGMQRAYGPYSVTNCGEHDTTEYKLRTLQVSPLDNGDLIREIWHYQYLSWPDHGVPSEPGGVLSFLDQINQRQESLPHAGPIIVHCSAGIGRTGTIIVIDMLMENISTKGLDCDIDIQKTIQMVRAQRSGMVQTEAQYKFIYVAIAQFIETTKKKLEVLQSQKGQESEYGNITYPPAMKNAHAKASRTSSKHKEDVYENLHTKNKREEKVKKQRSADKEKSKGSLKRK

inhibition of SHP2 phosphatase activity (qualitative) (full length SHP2): good effects on SHP2
SMILES: CCOc1cc(O)c(C(=O)/C=C/c2ccc(Cl)cc2Cl)cc1CN1CCNCC1C (stereo not drawn) [LY5]
inhibition of SHP1 relative to SHP2 (qualitative) (full length SHP1): inhibited the SHP1 phosphatase to a similar extent

inhibition of SHP2 phosphatase activity (qualitative) (full length SHP2): good effects on SHP2
SMILES: CCOc1cc(O)c(C(=O)/C=C/c2ccc(Cl)cc2Cl)cc1CN(CC)CC [LY3]
inhibition of SHP1 relative to SHP2 (qualitative) (full length SHP1): inhibited the SHP1 phosphatase to a similar extent

Second part, the compound before the results:

SMILES: CCOc1cc(O)c(C(=O)/C=C/c2ccc(Cl)cc2Cl)cc1CN1CCC=C(n2c(=O)[nH]c3ccccc32)C1 [compound 1, (E)-1-(1-(5-(3-(2,4-dichlorophenyl)acryloyl)-2-ethoxy-4-hydroxybenzyl)-1,2,5,6-tetrahydropyridin-3-yl)-1H-benzo[d]imidazol-2(3H)-one]
shift in melting temperature (Tm) (His-tagged SHP2): dose-dependent right shifts | proliferation of H661 cells (H661 cells (PTPN11 N58S)): inhibited proliferation | inhibition of colony-forming capability of SHP2 E76K-expressing progenitors [1]: much more sensitive than control cells | cell growth (Ba/F3 cells [2]): significantly suppressed cell growth | quenching of SHP2 fluorescence [3]: strong quenching | type of inhibition (Lineweaver-Burk plot) (full length SHP2; 0, 10, 20 μM, Vmax decreased, Km increased): mixed type inhibitor | inhibitory function in presence of Triton X-100 (full length SHP2; 0.001% Triton X-100 in assay buffer): not decreased | inhibition of SHP2 in presence of Triton X-100 (full length SHP2; 0.01% Triton X-100): diminished | inhibition of SHP2 phosphatase activity (qualitative) (full length SHP2): most active compound among the remaining compounds | 1/SHP2 binding after extensive washing of enzyme-inhibitor complex (full length SHP2; washing): stable | effect on capability of SHP2 to dephosphorylate pNPP [4]: did not affect | IL-3-induced activation (phosphorylation) of Erk, Akt, Jak2, Stat5 (Ba/F3 cells [5]): inhibited | proliferation of H596 cells (H596 cells (WT PTPN11)): inhibited proliferation | colony formation of JMML myeloid blasts [6]: exquisitely sensitive | cell growth of PTPN11 E76K/+ MEFs [7]: significantly decreased cell growth | proliferation of WT MEFs ([7]; 24, 48, 72 hours): markedly decreased | proliferation of PTPN11-depleted MEFs ([7]; PTPN11 knockout): did not show a significant effect | cell cycle change (H661 cells): pronounced G2/M arrest

SMILES: CCOc1cc(O)c(C(=O)/C=C/c2ccc(Cl)cc2Cl)cc1CN1CCCCC1 [LY1]
toxicity in cells (cells): acute toxicity in cells

SMILES: CCOc1cc(O)c(C(=O)/C=C/c2ccc(Cl)cc2Cl)cc1CN1C[C@@H](O)C[C@@H]1C(C)=O [LY7]
toxicity in cells (cells): acute toxicity in cells
